What all share (type): cell-based
For one assay, the target named is Mu-type opioid receptor (Homo sapiens, UniProt P35372). In words: Displacement of [3H]DAMGO from human mu opioid receptor expressed in CHO-K1 cells after 60 mins by scintillation counting. A digest of the protocol: (§1)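 Opioid receptor membranes incubated with radioligand (amounts set from saturation experiments) at 25 °C for 60 min, test compound at 300 μM to 1.7 nM in dose-response. Rapid filtration through BSA-presoaked filters, scintillation counting; nonspecific binding (10 μM DPDPE, nor-binaltorphimine or DAMGO) subtracted. IC50 = concentration for 50% inhibition of 3H-ligand binding.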
On the technique in general: Loss of bound radioactivity is the signal in a displacement assay; it reports binding, not function.

Assay [1] has as its target T1, Cannabinoid receptor 2 (Homo sapiens, UniProt P34972). In words: Binding affinity at human CB2 receptor expressed in CHO-K1 cells at 10 uM. In outline: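 CHO-K1 cells stably transfected with full-length human CB1 or CB2 cDNA, cultured in DMEM/F-12 with 10% FBS and G418 or hygromycin B. Membranes (10 μg) incubated with test compound at 10 μM final and 0.6 nM [3H]CP-55,940 in 50 mM Tris pH 7.4, 154 mM NaCl, 20 mM Di-Na-EDTA, 0.02% BSA, 37 °C, 90 min. Filtration, scintillation counting; nonspecific binding (1 μM CP-55,940) subtracted; % displacement.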

Assay [2] addresses T2, Cannabinoid receptor 1 (Homo sapiens, UniProt P21554). As to the kind of experiment: Binding affinity at human CB1 receptor expressed in CHO-K1 cells at 10 uM.
The target in assay [3] is T3, Delta-type opioid receptor (Homo sapiens, UniProt P41143). In words: Binding affinity at human delta opioid receptor expressed in CHO-K1 cells at 10 uM. In outline:
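Opioid membrane binding with test compound at 10 μM final; radioligand and membrane amounts set from saturation experiments. Incubation 25 °C, 60 min, then rapid filtration through BSA-presoaked filters, buffer wash and scintillation counting.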

Assay [4] concerns the target Kappa-type opioid receptor (Homo sapiens, UniProt P41145). As to the kind of experiment: Displacement of [3H]nor-Binaltorphimine from human kappa opioid receptor expressed in CHO-K1 cells after 60 mins by scintillation counting. In outline: as §1
In assay [5] the target is T3, Delta-type opioid receptor. As to the kind of experiment: Displacement of [3H]DPDPE from human delta opioid receptor expressed in CHO-K1 cells after 60 mins by scintillation counting. In outline: as §1
Assay [6] concerns the target T2, Cannabinoid receptor 1. In words: Displacement of [3H]CP-55,940 from human CB1 receptor expressed in CHO-K1 cells after 90 mins by scintillation counting. In outline:
(§2)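 Membranes from CHO-K1 cells stably expressing human CB1 or CB2, 10 μg per well, with 0.6 nM [3H]CP-55,940 in 50 mM Tris pH 7.4, 154 mM NaCl, 20 mM Di-Na-EDTA, 0.02% BSA; 37 °C for 90 min. Dose-response from 300 μM to 1.7 nM.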

For assay [7], the target named is T1, Cannabinoid receptor 2. In words: Displacement of [3H]CP-55,940 from human CB2 receptor expressed in CHO-K1 cells after 90 mins by scintillation counting. A digest of the protocol:
as §2

SMILES strings stand for the structures. A value given as a limit tells only on which side of the number the result lay.

The record followed here is ChEMBL document CHEMBL1811804, “Benzyl derivatives with in vitro binding affinity for human opioid and cannabinoid receptors from the fungus Eurotium repens” (J Nat Prod, 2011).

T3 sequence (P41143 whole entry): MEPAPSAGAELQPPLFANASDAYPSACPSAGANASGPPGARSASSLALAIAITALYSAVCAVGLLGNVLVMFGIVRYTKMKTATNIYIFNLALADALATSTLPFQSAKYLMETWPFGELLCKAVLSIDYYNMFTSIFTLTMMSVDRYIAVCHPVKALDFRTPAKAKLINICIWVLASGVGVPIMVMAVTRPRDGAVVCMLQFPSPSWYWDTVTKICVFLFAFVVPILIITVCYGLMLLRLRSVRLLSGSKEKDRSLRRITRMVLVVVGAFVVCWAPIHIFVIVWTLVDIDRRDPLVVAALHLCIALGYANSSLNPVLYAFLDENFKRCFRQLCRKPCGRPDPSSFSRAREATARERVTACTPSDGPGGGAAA
T1 sequence (P34972 whole entry): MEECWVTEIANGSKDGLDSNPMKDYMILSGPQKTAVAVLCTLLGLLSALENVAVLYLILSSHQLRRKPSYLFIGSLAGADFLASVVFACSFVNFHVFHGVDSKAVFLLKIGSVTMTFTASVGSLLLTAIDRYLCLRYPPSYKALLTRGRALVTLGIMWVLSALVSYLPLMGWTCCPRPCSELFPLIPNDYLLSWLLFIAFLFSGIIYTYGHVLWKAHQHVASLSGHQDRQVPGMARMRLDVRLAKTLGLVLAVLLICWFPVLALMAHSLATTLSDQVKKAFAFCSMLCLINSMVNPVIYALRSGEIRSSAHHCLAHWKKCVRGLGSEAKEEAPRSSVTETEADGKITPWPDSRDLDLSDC
T2 sequence (P21554 whole entry): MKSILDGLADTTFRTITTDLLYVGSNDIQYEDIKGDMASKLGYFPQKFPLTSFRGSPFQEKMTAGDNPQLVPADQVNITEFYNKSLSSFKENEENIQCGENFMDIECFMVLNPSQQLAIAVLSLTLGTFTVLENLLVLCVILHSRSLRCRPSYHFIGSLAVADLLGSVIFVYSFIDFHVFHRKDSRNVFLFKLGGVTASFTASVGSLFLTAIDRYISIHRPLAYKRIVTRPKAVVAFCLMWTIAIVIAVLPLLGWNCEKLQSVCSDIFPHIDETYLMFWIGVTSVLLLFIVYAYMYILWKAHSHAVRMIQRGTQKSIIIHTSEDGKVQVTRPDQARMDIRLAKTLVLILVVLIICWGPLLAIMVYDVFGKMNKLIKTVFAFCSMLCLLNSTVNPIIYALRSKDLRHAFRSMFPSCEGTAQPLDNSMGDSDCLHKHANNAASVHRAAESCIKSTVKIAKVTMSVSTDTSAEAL
Sequence of Kappa-type opioid receptor (P41145 whole entry): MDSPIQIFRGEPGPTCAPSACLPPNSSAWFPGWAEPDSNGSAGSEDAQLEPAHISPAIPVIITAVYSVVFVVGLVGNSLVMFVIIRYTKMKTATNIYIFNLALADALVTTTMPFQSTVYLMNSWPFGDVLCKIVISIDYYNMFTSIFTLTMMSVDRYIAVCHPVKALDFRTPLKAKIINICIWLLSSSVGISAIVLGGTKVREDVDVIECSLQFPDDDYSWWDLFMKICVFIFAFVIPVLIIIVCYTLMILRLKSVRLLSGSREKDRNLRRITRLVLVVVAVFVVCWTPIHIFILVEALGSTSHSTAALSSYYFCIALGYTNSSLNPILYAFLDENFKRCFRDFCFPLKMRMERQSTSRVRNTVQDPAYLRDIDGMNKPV
Sequence of Mu-type opioid receptor (P35372 whole entry): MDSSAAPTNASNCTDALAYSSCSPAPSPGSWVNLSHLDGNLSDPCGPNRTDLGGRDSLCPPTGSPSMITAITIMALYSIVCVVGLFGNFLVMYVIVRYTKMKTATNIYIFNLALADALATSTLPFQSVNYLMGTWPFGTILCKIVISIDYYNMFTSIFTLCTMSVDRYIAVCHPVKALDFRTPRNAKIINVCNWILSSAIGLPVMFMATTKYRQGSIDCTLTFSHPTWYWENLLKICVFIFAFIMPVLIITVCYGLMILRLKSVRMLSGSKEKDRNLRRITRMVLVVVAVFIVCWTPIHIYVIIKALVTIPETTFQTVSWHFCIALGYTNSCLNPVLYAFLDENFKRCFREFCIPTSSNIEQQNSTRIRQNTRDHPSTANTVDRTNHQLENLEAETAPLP

On to `CCCCC/C=C/c1c(O)cc(CC=C(C)C)c(O)c1C=O` [TETRAHYDROAUROGLAUCIN], for which the IC50 (usually the concentration that gives 50% inhibition) at Mu-type opioid receptor stood at 7.2 µM. Besides, the Activity (on Cannabinoid receptor 2 [1]; on Cannabinoid receptor 1 [2]; in assay [3]) was under 40% throughout.

On to `CCCCCCCc1c(O)cc(CC=C(C)C)c(O)c1C=O`, for which the Activity was under 40% at Cannabinoid receptor 2 [1], under 40% on Cannabinoid receptor 1 [2] and 52.5% in assay [3].

As for `CCC/C=C/c1cc2c(C=O)c(O)c(CC=C(C)C)cc2o1`, the Activity (on Cannabinoid receptor 2 [1]; on Cannabinoid receptor 1 [2]; in assay [3]) was under 40% throughout.

With `Cc1c(O)cc(O)c2c1COC2=O`, the Activity (at Cannabinoid receptor 2 [1]; at Cannabinoid receptor 1 [2]; in assay [3]) was under 40% throughout.

In the case of `CCCCC/C=C/c1c(O)cc(CC=C(C)C)c2c1CC(O)O2` (stereo not given), the Activity in assay [3] is under 40%. In addition, in assay [4], the IC50 was 32.4 µM.

`C=CC(C)(C)c1[nH]c2c(CC=C(C)C)cc(CC=C(C)C)cc2c1C[C@@H]1NC(=O)[C@H](C)NC1=O`: the Activity (at Cannabinoid receptor 2 [1]; on Cannabinoid receptor 1 [2]; in assay [3]) was under 40% throughout.

With `CCCCC/C=C/c1c(O)cc(CC=C(C)C)c(O)c1CO`, in assay [5], the IC50 amounted to 5.4 µM. Also, the Activity at Cannabinoid receptor 2 [1] is under 40%; at Cannabinoid receptor 1 [2], under 40%; in assay [3], 62.2%.

Take `C/C=C/C=C/C=C/c1c(O)cc(CC=C(C)C)c(O)c1C=O` [AUROGLAUCIN]: the values for the Activity (on Cannabinoid receptor 2 [1]; on Cannabinoid receptor 1 [2]; in assay [3]) were 43.1%, 62.6% and under 40%, respectively. The IC50 at Cannabinoid receptor 1 [6] was 15.2 µM; at Cannabinoid receptor 2 [7] it was 19.9 µM.

For the molecule `CCC/C=C/C=C/c1c(O)cc(CC=C(C)C)c(O)c1C=O`, the Activity (at Cannabinoid receptor 2 [1]; on Cannabinoid receptor 1 [2]; in assay [3]) was under 40% throughout.
